# Assays:
# [1] = molecular target: T1, M-phase inducer phosphatase 3 (Homo sapiens, UniProt P30307); assay: Inhibitory activity against recombinant CDC25C
# T1 sequence (P30307 whole entry): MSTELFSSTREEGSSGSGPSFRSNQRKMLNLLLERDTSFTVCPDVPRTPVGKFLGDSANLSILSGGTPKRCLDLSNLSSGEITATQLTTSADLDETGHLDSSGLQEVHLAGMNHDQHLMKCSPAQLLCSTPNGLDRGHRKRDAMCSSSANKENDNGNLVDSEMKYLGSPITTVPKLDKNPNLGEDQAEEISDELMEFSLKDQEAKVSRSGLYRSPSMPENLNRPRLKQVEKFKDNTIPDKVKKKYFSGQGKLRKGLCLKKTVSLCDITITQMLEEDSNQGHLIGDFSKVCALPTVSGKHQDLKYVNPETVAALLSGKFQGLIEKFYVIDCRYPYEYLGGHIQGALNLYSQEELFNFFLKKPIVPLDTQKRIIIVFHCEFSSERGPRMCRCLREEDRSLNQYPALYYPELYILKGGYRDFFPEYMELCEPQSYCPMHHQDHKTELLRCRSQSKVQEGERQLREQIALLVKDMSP
# Procedure, shortened: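 Recombinant maltose binding protein (MBP)-CDC25C fusion enzyme, with 3-O-methylfluorescein phosphate (OMFP) as substrate. IC50 given as mean ± SEM from at least two, usually three, independent experiments.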
# [2] = tested on: MIA PaCa-2; assay: Antiproliferative activity against human pancreatic carcinoma Mia PaCa2 cell line by colorimetric assay; format: functional, cell-based
# Procedure, shortened: (§1)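 WST1 tetrazolium salt cleavage by mitochondrial dehydrogenases in viable cells, colorimetric read-out. IC50 given as mean ± SEM from at least two experiments, with four or eight determinations per tested concentration.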
# [3] = tested on: DU-145; assay: Antiproliferative activity against human androgen-independent prostate carcinoma DU145 cell line by colorimetric assay; format: functional, cell-based; procedure, shortened: as §1
Structure (SMILES),IC50 [1] [nM],IC50 [2] [nM],IC50 [3] [nM]
CCc1nc2c(o1)C(O)=C/C(=N\CCN(C)C)C2=O,130,440,220
CN(C)CC/N=C1\C=C(O)c2cn(C)cc2C1=O,81000,–,–
O=C1C(Cl)=C(NCCN2CCOCC2)C(=O)c2ncccc21,–,2500,2300
Cc1nc2c(s1)C(O)=C/C(=N\CCN(C)C)C2=O,150,180,110
CN(C)CC/N=C1\C=C(O)c2cn(-c3ccccc3)nc2C1=O,12000,–,–
CCc1nc2c(o1)C(=O)C(NCCN(C)C)=CC2=O,130,440,220
CCc1nc2c([nH]1)C(=O)/C(=N/CCN(C)C)C=C2O,12000,18000,> 10000
CC1=CC(=O)c2ccccc2C1=O [MENADIONE],–,6200,11000

# Continued, values first:
IC50 [1] [nM],IC50 [2] [nM],IC50 [3] [nM],Structure (SMILES)
230,150,210,CN(C)CC/N=C1\C=C(O)c2oc(-c3ccccc3)nc2C1=O
17000,12000,> 10000,CN(C)CC/N=C1\C=C(O)c2[nH]c(-c3ccccc3)nc2C1=O
230,150,210,CN(C)CC/N=C1\C=C(O)c2nc(-c3ccccc3)oc2C1=O
12000,–,–,CN(C)CC/N=C1\C=C(O)c2nn(-c3ccccc3)cc2C1=O
